From ChEMBL document CHEMBL1139543, “Antineoplastic agents. 445. Synthesis and evaluation of structural modifications of (Z)- and (E)-combretastatin A-41” (J Med Chem, 2005)
In brackets after ≈: the same amount, converted by molar mass.

Legend:
FaDu = assay: Growth inhibition against human pharynx FADU cell line; assay type: functional
NCI-H460 = assay: Growth inhibition against human lung-NSC NCI-H460 cell line; assay type: functional
DU-145 = assay: Growth inhibition against human prostate cell line (DU-145); assay type: functional
SW-1736 = assay: Growth inhibition against human thyroid cell line( SW 1736); assay type: functional
P388 = assay: Effective dose against murine P388 leukemia cell line; assay type: functional; details: Mus musculus, read-out: ED50 (the source's name)
Tubulin beta-1 chain = Tubulin beta-1 chain (Homo sapiens, UniProt Q9H4B7); assay: Inhibition of tubulin polymerization upon incubation for 20 min at 30 degree C
In short: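 Purified tubulin at 10 µM (1.0 mg/mL) in 0.8 M monosodium glutamate, pH 6.6, with 4% (v/v) DMSO and varying compound concentrations. Preincubated 15 min at 37 °C, chilled on ice, then GTP (0.4 mM) added. Warmed from 0 °C to 30 °C, and assembly followed 20 min by turbidity at 350 nm. IC50 interpolated; at least two determinations; SD reported.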

SK-N-SH = assay: Growth inhibition against human neuroblastoma cell line (SK-N-SH); assay type: functional
BXPC-3 = assay: Growth inhibition against human pancreas carcinoma cell line (BxPC-3); assay type: functional
Staphylococcus aureus [1] = assay: Minimum inhibitory concentration against Staphylococcus aureus was determined in the disk diffusion assay; value ranges from 25-50 ug/disk; assay type: functional
Streptococcus pneumoniae = assay: Minimum inhibitory concentration against Streptococcus pneumoniae was determined in the disk diffusion assay; value ranges from 50-100 ug/disk; assay type: functional
Candida albicans [2] = assay: Minimum inhibitory concentration against Candida albicans was determined in the disk diffusion assay; value ranges from 25-50 ug/disk; assay type: functional
In short: (§1)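 Disk diffusion on Sabouraud Dextrose Agar. MIC taken as the lowest drug amount giving a clear zone of growth inhibition.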

Micrococcus luteus [3] = assay: Minimum inhibitory concentration against Micrococcus luteus was determined in the disk diffusion assay; value ranges from 12.5-25 ug/disk
Neisseria gonorrhoeae [4] = assay: Minimum inhibitory concentration against Neisseria gonorrhoeae was determined in the disk diffusion assay; value ranges from 50-100 ug/disk; assay type: functional
Neisseria gonorrhoeae [5] = assay: Minimum inhibitory concentration against Neisseria gonorrhoeae was determined in the disk diffusion assay; value ranges from 12.5-25 ug/disk; assay type: functional
Cryptococcus neoformans = assay: Minimum inhibitory concentration against Cryptococcus neoformans was determined in the disk diffusion assay; value ranges from 6.25-12.5 ug/disk; assay type: functional
Candida albicans [6] = assay: Minimum inhibitory concentration against Candida albicans was determined in the disk diffusion assay; value ranges from 50-100 ug/disk; assay type: functional; in short: as §1
Enterococcus faecalis = assay: Minimum inhibitory concentration against Enterococcus faecalis was determined in the disk diffusion assay value ranges from 50-100 ug/disk; assay type: functional
Micrococcus luteus [7] = assay: Minimum inhibitory concentration against Micrococcus luteus was determined in the disk diffusion assay; assay type: functional
Micrococcus luteus [8] = assay: Minimum inhibitory concentration against Micrococcus luteus was determined in the disk diffusion assay; value ranges from 12.5-25 ug/disk; assay type: functional
Staphylococcus aureus [9] = assay: Minimum inhibitory concentration against Staphylococcus aureus was determined in the disk diffusion assay; value ranges from 50-100 ug/disk; assay type: functional

Tubulin beta-1 chain, sequence (Q9H4B7 whole entry): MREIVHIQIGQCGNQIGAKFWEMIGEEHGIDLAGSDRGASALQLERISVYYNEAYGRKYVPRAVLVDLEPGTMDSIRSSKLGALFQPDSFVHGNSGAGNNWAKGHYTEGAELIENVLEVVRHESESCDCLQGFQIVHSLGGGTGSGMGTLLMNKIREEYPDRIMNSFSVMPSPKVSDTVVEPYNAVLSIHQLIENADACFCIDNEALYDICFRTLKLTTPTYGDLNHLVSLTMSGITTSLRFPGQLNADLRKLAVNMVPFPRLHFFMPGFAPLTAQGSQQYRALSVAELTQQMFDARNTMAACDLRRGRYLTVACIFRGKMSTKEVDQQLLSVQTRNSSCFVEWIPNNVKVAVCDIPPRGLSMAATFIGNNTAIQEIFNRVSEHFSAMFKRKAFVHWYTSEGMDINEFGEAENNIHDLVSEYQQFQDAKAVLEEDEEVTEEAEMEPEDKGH

GI50 (NCI-H460) [mg/L]	GI50 (DU-145) [mg/L]	GI50 (SW-1736) [mg/L]	EC50 (P388) [mg/L]	IC50 (Tubulin beta-1 chain) [µM]	GI50 (SK-N-SH) [mg/L]	GI50 (BXPC-3) [mg/L]	MIC (Staphylococcus aureus [1]) [ug/disk]	MIC (Streptococcus pneumoniae) [ug/disk]	MIC (Candida albicans [2]) [ug/disk]	MIC (Micrococcus luteus [3]) [ug/disk]	MIC (Neisseria gonorrhoeae [4]) [ug/disk]	MIC (Neisseria gonorrhoeae [5]) [ug/disk]	MIC (Cryptococcus neoformans) [ug/disk]	MIC (Candida albicans [6]) [ug/disk]	MIC (Enterococcus faecalis) [ug/disk]	MIC (Micrococcus luteus [7]) [ug/disk]	MIC (Micrococcus luteus [8]) [ug/disk]	MIC (Staphylococcus aureus [9]) [ug/disk]	SMILES	GI50 (FaDu) [mg/L]
0.36	0.33	0.1	1.94	–	0.28	37.2	50	100	50	25	–	–	–	–	–	–	–	–	COc1ccc(/C=C\c2cc(OC)c(OC)c(OC)c2)cc1OCC[N+](C)(C)C.[I-]	0.24
3.7 (≈ 9.77 µM)	3.4 (≈ 8.97 µM)	4.7 (≈ 12.4 µM)	2.9 (≈ 7.65 µM)	> 40	2 (≈ 5.28 µM)	2.7 (≈ 7.13 µM)	–	–	–	–	–	–	–	–	–	–	–	–	COc1ccc(/C=C\c2cc(OC)c(OC)c(OC)c2)cc1OCCCl	4.6 (≈ 12.1 µM)
0.4 (≈ 1.16 µM)	0.11 (≈ 0.32 µM)	0.8 (≈ 2.33 µM)	0.9 (≈ 2.62 µM)	–	0.01 (≈ 0.0291 µM)	0.015 (≈ 0.0437 µM)	–	–	–	–	–	–	–	–	–	–	–	–	COc1ccc(/C=C\c2cc(OC)c(OC)c(OC)c2)cc1N(C)C	0.09 (≈ 0.262 µM)
0.37 (≈ 0.988 µM)	0.43 (≈ 1.15 µM)	0.38 (≈ 1.01 µM)	0.63 (≈ 1.68 µM)	6.5	0.18 (≈ 0.481 µM)	0.26 (≈ 0.694 µM)	–	–	–	–	100	–	–	–	–	–	–	–	COc1ccc(/C=C\c2cc(OC)c(OC)c(OC)c2)cc1OCCCO	0.63 (≈ 1.68 µM)
> 10	4.5 (≈ 12 µM)	11.6 (≈ 31 µM)	6.8 (≈ 18.2 µM)	–	8.1 (≈ 21.6 µM)	> 10	–	–	–	–	–	–	–	–	–	–	–	–	COc1ccc(/C=C/c2cc(OC)c(OC)c(OC)c2)cc1OCCCO	2.3 (≈ 6.14 µM)
4.9 (≈ 16.2 µM)	6.3 (≈ 20.8 µM)	> 10	4.49 (≈ 14.9 µM)	14	5.5 (≈ 18.2 µM)	5 (≈ 16.5 µM)	–	–	–	–	–	25	12.5	100	–	–	–	–	COc1ccc(/C=C/c2cc(OC)c(O)c(OC)c2)cc1O	3.2 (≈ 10.6 µM)
0.42 (≈ 0.958 µM)	0.59 (≈ 1.35 µM)	1 (≈ 2.28 µM)	2.87 (≈ 6.55 µM)	> 40	3 (≈ 6.84 µM)	2.7 (≈ 6.16 µM)	–	–	–	–	–	–	–	–	–	–	–	–	COc1ccc(/C=C\c2cc(OC)c(OC)c(OC)c2)cc1OCCOS(C)(=O)=O	0.41 (≈ 0.935 µM)
0.14 (≈ 0.388 µM)	0.32 (≈ 0.888 µM)	0.28 (≈ 0.777 µM)	0.195 (≈ 0.541 µM)	2.8	0.028 (≈ 0.0777 µM)	0.045 (≈ 0.125 µM)	–	–	–	–	100	–	–	–	–	–	–	–	COc1ccc(/C=C\c2cc(OC)c(OC)c(OC)c2)cc1OCCO	0.069 (≈ 0.191 µM)
0.74 (≈ 2.45 µM)	0.17 (≈ 0.562 µM)	3.4 (≈ 11.2 µM)	0.25 (≈ 0.827 µM)	–	0.19 (≈ 0.628 µM)	> 4	–	–	–	–	–	25	–	–	–	–	–	–	COc1ccc(/C=C\c2cc(OC)c(O)c(OC)c2)cc1O	0.23 (≈ 0.761 µM)
3.3	3.4	1.1	0.255	> 40	1.5	> 10	50	–	–	–	100	–	–	–	100	<6.25	–	–	CCN(CC)CCOc1cc(/C=C\c2cc(OC)c(OC)c(OC)c2)ccc1OC.Cl	1.1
0.34	0.38	0.64	0.523	> 40	0.21	> 10	–	–	–	–	–	–	–	–	–	–	–	–	COc1ccc(/C=C\c2cc(OC)c(OC)c(OC)c2)cc1OCCN(C)C.Cl	0.47
3.4	4.1	> 10	1.6	> 40	2.8	> 10	–	–	–	–	–	–	–	–	–	–	–	–	COc1ccc(/C=C\c2cc(OC)c(OC)c(OC)c2)cc1OCCN1CCN(C)CC1.Cl.Cl	2.9
0.0033	0.56	4.9	0.0232	20	0.0064	2.3	–	–	–	–	–	–	–	–	–	–	–	–	COc1ccc(/C=C\c2cc(OC)c(OC)c(OC)c2)cc1OCCn1cccc1.Cl	0.003
0.41	0.4	0.97	0.634	> 40	0.22	2.9	–	–	–	–	100	–	–	–	–	–	–	–	COc1ccc(/C=C\c2cc(OC)c(OC)c(OC)c2)cc1OCCN1CCOCC1.Cl	0.53
3.3	3.4	5.1	0.348	> 40	1.6	> 10	–	–	–	–	–	–	–	–	–	–	–	–	COc1ccc(/C=C\c2cc(OC)c(OC)c(OC)c2)cc1OCCN1CCCCC1.Cl	4.2
0.56	1.5	1.5	19	7.6	0.31	0.82	–	–	–	–	100	–	–	–	–	–	25	–	COc1ccc(/C=C\c2cc(OC)c(OC)c(OC)c2)cc1OCCn1ccnc1.Cl	0.67
0.34	0.35	0.6	0.421	> 40	0.22	2	–	–	–	–	–	–	–	–	–	–	25	100	COc1ccc(/C=C\c2cc(OC)c(OC)c(OC)c2)cc1OCCN1CCCC1.Cl	0.49
0.00056 (≈ 0.00177 µM)	0.00076 (≈ 0.0024 µM)	0.00026 (≈ 0.000822 µM)	0.0026 (≈ 0.00822 µM)	–	0.00026 (≈ 0.000822 µM)	> 0.1	–	–	–	–	–	–	–	–	–	–	–	–	COc1ccc(/C=C\c2cc(OC)c(OC)c(OC)c2)cc1O [COMBRETASTATIN A4]	0.00065 (≈ 0.00205 µM)

SMILES	GI50 (NCI-H460) [mg/L]	GI50 (DU-145) [mg/L]	GI50 (SW-1736) [mg/L]	EC50 (P388) [mg/L]	IC50 (Tubulin beta-1 chain) [µM]	GI50 (SK-N-SH) [mg/L]	GI50 (BXPC-3) [mg/L]	MIC (Staphylococcus aureus [1]) [ug/disk]	MIC (Streptococcus pneumoniae) [ug/disk]	MIC (Candida albicans [2]) [ug/disk]	MIC (Micrococcus luteus [3]) [ug/disk]	MIC (Neisseria gonorrhoeae [4]) [ug/disk]	MIC (Neisseria gonorrhoeae [5]) [ug/disk]	MIC (Cryptococcus neoformans) [ug/disk]	MIC (Candida albicans [6]) [ug/disk]	MIC (Enterococcus faecalis) [ug/disk]	MIC (Micrococcus luteus [7]) [ug/disk]	MIC (Micrococcus luteus [8]) [ug/disk]	MIC (Staphylococcus aureus [9]) [ug/disk]	GI50 (FaDu) [mg/L]
COc1ccc(/C=C/c2cc(OC)c(OC)c(OC)c2)cc1Br	0.36 (≈ 0.949 µM)	0.46 (≈ 1.21 µM)	10.8 (≈ 28.5 µM)	3.08 (≈ 8.12 µM)	31	0.4 (≈ 1.05 µM)	0.34 (≈ 0.897 µM)	–	–	–	–	–	–	–	–	–	–	–	–	11.4 (≈ 30.1 µM)
COc1ccc(/C=C\c2cc(OC)c(OC)c(OC)c2)cc1[N+](=O)[O-]	0.0038 (≈ 0.011 µM)	0.047 (≈ 0.136 µM)	0.0067 (≈ 0.0194 µM)	2.4 (≈ 6.95 µM)	2.6	0.014 (≈ 0.0405 µM)	0.029 (≈ 0.084 µM)	–	–	–	–	–	–	–	–	–	–	–	–	0.047 (≈ 0.136 µM)
COc1ccc(/C=C\c2cc(OC)c(OC)c(OC)c2)cc1Br	0.033 (≈ 0.087 µM)	0.027 (≈ 0.0712 µM)	0.034 (≈ 0.0897 µM)	0.16 (≈ 0.422 µM)	1.1	0.002 (≈ 0.00527 µM)	0.007 (≈ 0.0185 µM)	–	–	–	–	–	–	–	–	–	–	–	–	0.0058 (≈ 0.0153 µM)
COc1ccc(/C=C/c2cc(OC)c(OC)c(OC)c2)cc1[N+](=O)[O-]	–	> 10	2.8 (≈ 8.11 µM)	> 10	–	7.3 (≈ 21.1 µM)	> 10	–	–	–	–	–	–	–	–	–	–	–	–	3.8 (≈ 11 µM)
COc1ccc(/C=C\c2cc(OC)c(OC)c(OC)c2)cc1OC(=O)N(CCCl)CCCl	0.37 (≈ 0.764 µM)	0.31 (≈ 0.64 µM)	0.72 (≈ 1.49 µM)	0.074 (≈ 0.153 µM)	> 40	0.14 (≈ 0.289 µM)	2.8 (≈ 5.78 µM)	–	–	–	–	–	–	–	–	–	–	–	–	0.15 (≈ 0.31 µM)
COc1ccc(/C=C\c2cc(OC)c(OC)c(OC)c2)cc1N	0.00033 (≈ 0.00105 µM)	0.00033 (≈ 0.00105 µM)	0.0008 (≈ 0.00254 µM)	> 0.01	–	0.00023 (≈ 0.000729 µM)	0.00043 (≈ 0.00136 µM)	–	–	–	–	–	–	–	–	–	–	–	–	0.00053 (≈ 0.00168 µM)
COc1ccc(/C=C\c2cc(OC)c(OC)c(OC)c2)cc1OP(=O)([O-])[O-].[Na+].[Na+] [FOSBRETABULIN DISODIUM]	0.00035	0.00072	0.00061	0.0029	–	0.00025	0.23	–	–	–	–	–	–	–	–	–	–	–	–	0.00045
